# Most compounds without a hit are left out; they make up all but 5.7% or so of the library.
# SKKanGAS inh – S. pyogenes SKKanGAS growth inhibitors in kanamycin, primary screen, streptokinase expression inhibitor project, SKKanGAS strain, BacTiter-Glo luminescence. 6 h. inhibition, % at 7.5 µM. 1.3% of 300,000 active;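 active = mean replicate score, as percent of positive control median, at least 50; inconclusive = mean below 50 but one replicate at or above 50; inactive = mean and every replicate below 50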;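 note: strain carries kanamycin resistance gene driven by streptokinase promoter and grows in 40 µg/ml kanamycin; loss of luminescence reflects streptokinase promoter inhibition or plain growth inhibition; 0% = median of DMSO wells and 100% = positive control at its reference dose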
# Calb FLC – C. albicans growth inhibition with fluconazole, primary screen, CaCi-2 strain, Alamar Blue fluorescence; C. albicans CaCi-2 (fluconazole-resistant clinical isolate) + fluconazole, 48 h; growth inhibition, % (concentration not given with the values); 0.57% of 300,000 active; AID 1979, 2009;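 active = growth inhibition above about 58% in most replicates, limit read from the data, passing the limit was not always enough; inconclusive = exactly half the replicates above a set limit; inactive = most replicates below a set limit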;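 note: all wells also contain fluconazole at 8 µg/ml as a sub-toxic cotreatment; 0% = median of DMSO wells and 100% = median of geldanamycin control wells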
# Mdm2 MdmX PPI – inhibitors of human Mdm2-MdmX association, primary screen, cell-based, luminescence, split luciferase, SaOS-2, uHTS; Protein Mdm4 (Homo sapiens) + E3 ubiquitin-protein ligase Mdm2 (Homo sapiens), …; SaOS-2 split-luciferase Mdm2/MdmX complementation; inhibition, % at 8 µM; 3% of 330,000 active; AID 485346, 2010;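 active = inhibition of at least 50% at 8 µM in the primary screen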
# Target sequence (O15151 whole entry, looked up): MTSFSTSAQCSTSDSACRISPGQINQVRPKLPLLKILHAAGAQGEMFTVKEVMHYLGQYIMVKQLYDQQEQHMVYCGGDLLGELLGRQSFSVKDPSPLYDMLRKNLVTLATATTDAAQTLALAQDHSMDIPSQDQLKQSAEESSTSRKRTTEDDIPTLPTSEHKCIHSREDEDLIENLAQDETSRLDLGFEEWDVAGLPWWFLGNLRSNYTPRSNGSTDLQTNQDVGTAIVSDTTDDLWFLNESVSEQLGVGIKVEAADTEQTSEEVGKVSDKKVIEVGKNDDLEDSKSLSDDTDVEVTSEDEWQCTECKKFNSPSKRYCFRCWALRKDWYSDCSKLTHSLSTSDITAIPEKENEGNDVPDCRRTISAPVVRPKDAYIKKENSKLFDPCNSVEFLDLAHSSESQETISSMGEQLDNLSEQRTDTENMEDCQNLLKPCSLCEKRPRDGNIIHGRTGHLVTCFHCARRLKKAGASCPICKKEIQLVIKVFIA
# Target sequence (Q00987 whole entry, looked up): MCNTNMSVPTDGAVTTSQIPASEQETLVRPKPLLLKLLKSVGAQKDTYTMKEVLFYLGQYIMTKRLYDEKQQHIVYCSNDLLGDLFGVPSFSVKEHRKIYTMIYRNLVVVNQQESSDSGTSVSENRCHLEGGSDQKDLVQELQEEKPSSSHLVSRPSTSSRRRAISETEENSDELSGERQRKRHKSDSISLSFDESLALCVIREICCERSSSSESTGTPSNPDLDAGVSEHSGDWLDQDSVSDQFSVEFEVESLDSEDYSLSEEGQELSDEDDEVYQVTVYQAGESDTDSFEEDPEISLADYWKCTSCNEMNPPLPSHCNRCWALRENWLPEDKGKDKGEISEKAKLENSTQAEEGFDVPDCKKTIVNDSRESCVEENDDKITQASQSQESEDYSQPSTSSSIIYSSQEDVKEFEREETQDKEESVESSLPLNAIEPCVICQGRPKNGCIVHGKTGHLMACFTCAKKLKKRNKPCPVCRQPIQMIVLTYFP
# T cruzi inh – inhibitors of intracellular T. cruzi growth, primary screen, luminescence, NIH3T3 host cells | T. cruzi beta-gal in NIH3T3, 90 h | inhibition, % (concentration not given with the values) | 1.4% of 300,000 active;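 active = mean inhibition across valid replicates above about 55%, limit read from the data; inconclusive = mean below that limit but half or more replicates reach it; inactive = mean below it, under half of replicates reach it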;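 note: signal also drops with host cell toxicity which is not excluded here; 0% = plate median of DMSO wells and 100% = zero luminescence signal; higher percent means less beta-gal luminescence so fewer parasites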
#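 Incubation – ≥90 h infection period, 3 h prior cell attachment · System – NIH/3T3 fibroblasts plus reporter T. cruzi · Doses – compound pinned at 50 nL/well, DMSO · Read-out basis – percent inhibition of parasite-derived β-gal signal · Signal – luminescent β-galactosidase signal after 60 min lysis · Also added – 5000 T. cruzi trypomastigotes/well · Medium – Low-serum DMEM with 2% FBS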
# CSC inhib – cancer stem cell viability inhibitors, primary screen, luminescence; cancer stem cell-like cells viability; inhibition, % at 7.5 µM; 1.1% of 300,000 active; AID 2717, 2010; in the data active = inhibition above about 75%; inconclusive = no clear call, values can overlap the other calls; tested in HMLE shEcad cells
# Beta apoptosis – inhibitors of cytokine-induced beta cell apoptosis, primary screen, luminescence | 0.8% of 300,000 active | protection from apoptosis, % (no concentration beside the values) | INS-1E cytokine-induced death, ATP luminescence, 48 h; percent of positive-control rescue, neutral wells zero;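 active = Every replicate reaches about 75%, or at least half do and their mean reaches it too, limit read from the data; inconclusive = At least half of replicates reach the limit but their mean does not; inactive = Under half of replicates reach the limit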;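 note: 0% = cytokine-treated negative control wells and 100% = positive control rescue; higher means more ATP so stronger rescue from cytokine killing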
# * hit, by the source's call; ? = inconclusive; · = no result shown.
SMILES,SKKanGAS inh,Calb FLC,Mdm2 MdmX PPI,T cruzi inh,CSC inhib,Beta apoptosis
Cc1ccc(S(=O)(=O)N2CCN(C(=O)CN3C(=O)c4ccc([N+](=O)[O-])cc4C3=O)CC2)cc1C,·,·,-5.4,·,·,-0.3
O=C(CNC(=O)c1ccccc1Br)N/N=C\c1cc([N+](=O)[O-])cc(Br)c1O,58.7*,-14.2,23.8,0.7,26.7,-5.8
O=C1C=C(N(CCO)Cc2ccccc2)c2ccccc2C1=O,18.9,-4.2,·,77.7*,·,·
Nc1nc(=S)c2[nH]cnc2[nH]1,·,·,45.2,·,91.1*,·
COc1cnc(-c2ccccn2)[nH]c1=O,5.9,-14.5,23.9,-16.7,5.7,15.4
Cn1nc([N+](=O)[O-])nc1Oc1ccccc1F,-9.0,4.7,-18.4,74.1*,·,-0.7
CCn1c(SCC(=O)NC2CCCCC2)nnc1C(C)NC(=O)c1ccccc1F (configuration not stated),6.4,-11.6,4.4,20.1,9.2,-10.7
COc1ccc(C(CC(=O)Nc2ccccc2OC)n2cccc2)cc1 (configuration not stated),4.7,8.1,-24.0,5.4,-2.2,2.6
CCCOc1ccc(-c2nc(OC)c3ccccc3n2)cc1,56.2*,20.7,18.9,-8.3,25.9,5.9
O=[N+]([O-])c1ccc(O)c(/C=N/NC2=NS(=O)(=O)c3ccccc32)c1,59.2*,-13.0,-0.5,1.4,1.3,1.0
COc1ccc(CCn2c(-c3cc([N+](=O)[O-])cc([N+](=O)[O-])c3)nc3nc4ccccc4nc32)cc1OC,-5.8,-3.3,11.6,62.1*,-3.6,46.9
Cc1cccc(NC(=O)CN(CC2CCCO2)C(=O)c2cc(S(=O)(=O)N(C)C)ccc2F)c1C (configuration not stated),·,·,19.9,·,-2.9,-2.3
O=C1CN(C(=O)COC(=O)c2cc(S(=O)(=O)N3CCOCC3)ccc2Cl)c2ccccc2N1,-7.0,3.0,7.2,-21.8,-9.0,-0.9
CCC(=O)Nc1ccc(OCc2nnc3c4ccccc4c(C)nn23)cc1,4.9,8.7,-12.2,2.3,12.3,1.0
CCn1c(CC(=O)Nc2ccc(F)cc2)nnc1SCC(=O)Nc1nnc(C)s1,-9.9,-3.1,27.4,-2.1,1.2,-0.2
O=C(N/N=C/c1ccc(Cl)cc1)c1ccc2c(c1)OCO2,-5.3,9.7,14.9,4.1,33.7,9.2
N#CCc1ccccc1C(=O)OCC(=O)N(Cc1ccccc1)Cc1ccccc1,·,·,22.7,·,-16.5,7.0
COc1cccc(-c2cc(C(F)(F)F)nc(N3CCCCC3)n2)c1,57.5*,29.4,-33.0,24.3,24.4,11.9
Cc1nc2oc3ccc(F)cc3c(=O)c2cc1C(=O)NC(C)(C)C,·,-3.0,-44.4,-1.0,9.5,-1.3
Cc1ccc(C(=O)NC(=S)NNC(=O)c2ccccc2O)cc1,102.1*,-7.5,36.7,0.8,59.5,23.5
CCOC(=O)c1sc(Nc2nc3c(OC)cccc3s2)nc1C,11.0,78.3*,2.6,13.9,32.4,21.0
CCCn1nnnc1NC(=O)c1ccc2ccccc2c1,89.8*,116.5*,16.2,-27.3,27.1,-6.0
Cc1cc2occ(CC(=O)Nc3nnc(C4CC4)s3)c2cc1C,·,·,-3.9,·,·,-10.7
O=C(O)Cn1c2c(c3ccccc31)CSc1ccc(Cl)cc1-2,-1.1,5.8,·,-5.6,-24.8,-1.2
Cc1ccc(C(C(=O)NC2CCCCC2)N(C(=O)Cc2c[nH]c3ccccc23)c2ccccc2)o1 (configuration not stated),10.5,-17.5,16.0,55.6*,-10.1,7.9
SMILES,SKKanGAS inh,Calb FLC,Mdm2 MdmX PPI,T cruzi inh,CSC inhib,Beta apoptosis
Cc1ccccc1NC1=CC(=O)CC(C)(C)C1,-2.0,-1.5,16.1,7.0,-11.2,·
CCn1c(=O)c(C(=O)Nc2ncccc2C)c(O)c2ccccc21,17.6,96.1*,42.3,-18.8,·,3.3
CC(C)(C)c1ccc(Cn2nnc3c(=O)[nH]c(C4CCCN(C(=O)c5cccs5)C4)nc32)cc1 (configuration not stated),14.3,11.7,22.9,31.5,78.6*,-3.3
CC(C)=CCc1c(O)cc(O)c2c(=O)c(O[C@@H]3O[C@@H](C)[C@H](O)[C@@H](O)[C@H]3O)c(-c3ccc(O)cc3)oc12,7.6,2.3,16.1,-4.5,5.9,4.1
COc1cc(/C=N/NC(=O)c2cccnc2)ccc1OC(=O)c1cc(OC)c(OC)c(OC)c1,3.5,1.4,21.2,-0.1,·,109.1*
CCOC(=O)c1cc(-c2ccccc2)sc1NC(=O)CN1C(=O)NC(CC)(c2ccccc2)C1=O (configuration not stated),21.1,-1.4,45.7,66.2*,3.9,-1.8
c1ccc(CCNc2ncnc3ccccc23)cc1,6.1,93.7*,-1.1,22.1,-0.6,100.1*
Cc1ccc2nc(N(CCCN(C)C)C(=O)c3ccco3)sc2c1,12.0,-17.7,-1.3,55.8*,-2.9,-1.8
Cc1ccc(N/C=C2/Sc3ccccc3NC2=O)cc1,0.0,18.3,-71.9,58.9*,-2.1,1.6
CCc1ccccc1-n1c(SCC(=O)NC)nnc1-c1ccco1,5.1,-7.3,-7.1,7.2,-2.4,-1.4
COc1ccc(CN(C)CC(O)COc2ccc(-c3ccccc3)cc2)cc1OC (configuration not stated),4.2,-5.4,9.0,58.0*,12.0,·
O=c1[nH]nc(SCCS(=O)(=O)c2ccc(F)cc2)n1-c1ccc2c(c1)OCCO2,-14.5,8.2,21.7,-12.8,18.6,3.9
COc1ccc(N(CC(=O)NCCC2=CCCCC2)S(=O)(=O)c2ccccc2)c(OC)c1,-7.0,-1.1,27.3,48.4,-4.3,8.8
O=C(CN1CCN(c2ccc(F)cc2)CC1)Nc1ccc(S(=O)(=O)N2CCOCC2)cc1,0.2,-7.9,7.7,11.1,-9.8,-1.4
COc1ccc(C2=Nn3c(nnc3-c3ccccn3)SC2)cc1OC,-6.2,-3.0,35.0,-22.2,-16.7,2.8
Cc1ccc(CNC(=S)Nc2ccc(NS(=O)(=O)c3ccc(C)cc3)cc2)cc1,55.8*,-1.6,42.7,44.4,11.3,2.4
O=C(OCc1csc(Nc2ccccc2)n1)c1ccc(Cl)cc1,54.8*,-11.9,-16.0,6.3,·,-9.2
CN(C)CCNC(=O)c1cc2sc3ccccc3c2s1,2.6,22.7,3.9,59.4*,1.5,-3.7
COc1ccccc1CCNC(=O)c1cc(-c2ccccn2)nc2ccc(Br)cc12,-1.8,-3.3,9.5,2.7,-6.9,15.0
COc1ccccc1/C=C/CN1CCCC(CCC(=O)NCc2ccc(F)c(F)c2)C1 (configuration not stated),-1.7,-28.4,22.0,67.6*,-14.0,-12.3
CCOC(=O)N1CCC(=NNC(=O)COc2ccc(OC)cc2)CC1,-1.6,2.9,1.0,-12.0,-6.4,3.5
O=[N+]([O-])c1ccc(N/N=C/c2ccc[nH]2)cc1,·,·,·,·,88.4*,4.1
CCCN(CCC)CCCNC(=S)Nc1ccc2nc(N3CCN(C)CC3)cc(C)c2c1,-10.4,-2.3,37.9,57.0*,-1.8,-2.4
COc1ccccc1C(=O)NCCC(=O)NCC(C)(C)N1CCOCC1,-0.8,0.3,11.8,-6.8,·,-1.4

# Screens (PubChem BioAssay)
